Source: ChEMBL document CHEMBL4513216, “Probing the Open Global Health Chemical Diversity Library for Multistage-Active Starting Points for Next-Generation Antimalarials” (ACS Infect Dis, 2020)

Assay: Toxicity liver stage against HepG2, at 10uM
Assay type: cell-based
Parameters: test concentration 10 uM, cell line HepG2-A16-CD81EGFP
Conditions: human, HepG2-A16-CD81EGFP cells; read-out: INHIBITION
Procedure, shortened: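 Uninfected HepG2-A16-CD81EGFP cells, 3 × 10^3 per well, 1536-well, plated on prespotted compound at 10 μM final, parasite-free screening media added to match infected plates; puromycin 10 μM positive, DMSO 0.5% negative; run in parallel with 48 h PbLuc assay at 37 °C, 5% CO2; viability by CellTiter-Glo luminescence, normalized to controls.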

Structure (SMILES) | cytotoxicity at 10 µM [%]
Cc1cc(C(=O)NCc2ccccn2)no1 | -9.95
O=S1(=O)[C@@H](c2ccccc2)[C@H](CO)CN1C1CC1 | -4.83
COC1CN(C(=O)CC(C)(C)C)CCC(=O)N(C)c2ccccc21 (centres undefined) | -4.7
COc1ccc(N2CCN(C(=O)COc3c(C)occc3=O)CC2)cc1 | -2.67
CC1CC(=O)c2cc(C(=O)N3CCN(C)CC3)c(=O)[nH]c2C1 (centres undefined) | -6.32
Cc1noc(C)c1CCC(=O)NCCc1cccs1 | -3.11
Cc1cc(F)ccc1S(=O)(=O)NCC(O)c1cccn1C (centres undefined) | -5.62
Cc1ncn(CCNC(=O)Nc2ccc(OC(F)(F)F)cc2)c(=O)c1C | -1.32
Cc1nc(N(C)C)nc(C)c1NS(=O)(=O)c1ccc(OC(F)(F)F)cc1 | 7.23
O=c1c2cnc(N3CCCCC3)nc2ccn1-c1ccccc1F | 2.77
O=C(NCC1CCCO1)c1c(-n2cnnn2)sc2c1CCC2 (centres undefined) | -16.3
COCc1n[nH]/c(=N/C(=O)COc2cnc(C)cc2O)s1 | 5.84
CC(=O)c1cccc(NC(=O)Cn2cc(I)cn2)c1 | -1.87
CCn1ncc(-c2cc(C(F)(F)F)nc(N3CCC(N)CC3)n2)c1C | -6
CCN(Cc1ccccc1)c1ncnc2c(C)nn(CC)c12 | -2.48
CSc1nc2ccsc2c(=O)n1CC(=O)N1CCCCC1C (centres undefined) | 7.08
CCN1CCCC1(C)c1nc(C)cc(N)n1 (centres undefined) | -2.17
CN1CCN(CC2(O)CCCN(C(=O)Cc3cccc(O)c3)CC2)CC1 (centres undefined) | -4.86
O=C(CN1CCCC1)N1CCCC1c1nc(O)cc(-c2ccccn2)n1 (centres undefined) | -10.7
CC(NCC1(N(C)C)CCOCC1)c1ccc(Cl)cc1 (centres undefined) | -3.19
COCCNC(=O)N1CCC(NC(C)C)CC1 | 7.96

Structure (SMILES) | cytotoxicity at 10 µM [%]
Cn1cc(C(NCCc2ccccn2)c2cccc(F)c2)cn1 (centres undefined) | 9.73
NC(=O)c1cn(CC2CC2)c(C2CC2)n1 | 0.524
Cn1cc(C2(C)CN(C(=O)Nc3ccccc3F)CCO2)cn1 (centres undefined) | -5.23
Cc1ccc(C(=O)NCCCn2cccn2)c(=O)[nH]1 | 3.54
CC(=O)N1CCN(C(C)c2nnc(CC(C)C)o2)CC1 (centres undefined) | 6.88
CCc1ccc(O)c(C(=O)N2CCCN(CC(=O)N(CC)CC)CC2)c1 | 6.62
COCc1nc(C(=O)NS(=O)(=O)c2ccc(C)c(C)c2)cs1 | -8
CC(C)CC(NCc1cscn1)c1ccccn1 (centres undefined) | 2.5
Cc1ncc2c(n1)CN(CC(=O)N1CCc3sccc3C1)CC2 | 4.68
Cn1cc(C2(C)CN(Cc3ccc(Cl)c(F)c3)CCO2)cn1 (centres undefined) | 4.98
CN(C)c1ccc(NC(=O)N2CCc3sccc3C2)cn1 | -4.16
CC(C)(C)OC(=O)N1CCCCC1C(=O)NCc1cc[nH]n1 (centres undefined) | 1.41
COc1c(C2CCCN2C(=O)c2ccnn2C)c(C)nn1C (centres undefined) | 2.55
CC(C)Cn1cnnc1C1CCCN1C(=O)OC(C)(C)C (centres undefined) | 0.514
CC(C)(CO)CCCNC(=O)N1CCc2c(F)ccc(F)c2C1 | -2.18
OC[C@@H](O)CN(CCC(F)(F)F)c1ncccn1 | 2.41
Cc1ccc(CN(C)C(=O)CN2CCCC2c2cnn(C)c2)cc1 (centres undefined) | -1.6
O=C(CCN1CCOCC1)Nc1cccc(CNCc2ccsc2)c1 | -4.66
CCc1csc(NC(=O)Nc2c(C)n[nH]c2C)n1 | -3.41
Cn1cc(C2CCCN2C(=O)CCn2ccc3ccccc32)cn1 (centres undefined) | 8.84
Cc1ccc(S(C)(=O)=O)cc1C(=O)NS(=O)(=O)c1ccc(Cl)cc1 | -13.5

Structure (SMILES) | cytotoxicity at 10 µM [%]
CNC(=O)CC1CCN(C(=O)Nc2ccc(-c3cc[nH]n3)cc2)CC1 | 6.8
CCOc1ncccc1CNC(=O)N1CCCC1c1ccncc1 (centres undefined) | 21.2
NC(=O)Nc1cccc(Oc2ccccn2)c1 | 4.39
COC(=O)c1ccoc1COC(=O)CCc1ccc(OC)c(OC)c1 | 5.27
Cc1nc(COC[C@H]2CC[C@H]3[C@H](CCN3C(N)=O)O2)cs1 | -81.2
O=C(CC1CC1)NCc1cn2c(n1)CN(C(=O)C1CCOCC1)CC2 | -73.2
COCC(=O)N1CC[C@H]2O[C@@H](C)C[C@H]2C1 | -66.1
O=C(O)C(c1cccc2c1OCC2)N1CCC(N2CCCC2)CC1 (centres undefined) | 8.12
CC(c1cccc(-c2ccc(C(=O)O)cc2Cl)c1)N(C)C (centres undefined) | -2.25
CS(=O)(=O)NC1CCN(Cc2ccc(OCc3ccccn3)cc2)CC1 | 1.63
CCn1ncc2c1NC(=O)CC2c1cnc(-c2ccccn2)nc1 (centres undefined) | -7.76
CN(Cc1ccc(C(=O)NCC2COCCO2)c(=O)[nH]1)CC(C)(C)C (centres undefined) | 3.21
CCc1ccc(OCCN(C)C(=O)c2ccncc2Cl)cc1 | -2.91
Cc1cccc(CNCC2(O)CCCN(CC3CCCCC3)C2=O)n1 (centres undefined) | -10.5
CN(CCc1ccccc1)c1cnn(Cc2ccccn2)c(=O)c1 | -7.03
COc1ccc(C(=O)N2C[C@@H](C(=O)O)[C@H](c3ccccc3)C2)c(C)c1 | 5.23
COc1cnc(N2CCCC(c3ncc[nH]3)C2)nc1 (centres undefined) | -0.268
O=C(NCc1nnc2n1CCC2)c1ccc(C2CCCO2)s1 (centres undefined) | -12.4
CC(c1nccs1)N(C)S(=O)(=O)NCc1ccccc1 (centres undefined) | -2.34
CCC(O)Cn1nc(CCSC)nc1-c1ccc2[nH]ccc2c1 (centres undefined) | 4.96
Cc1ccc2c(c1)C(NC(=O)C1CCN(S(C)(=O)=O)CC1)CC(C)(C)O2 (centres undefined) | 2.22

Structure (SMILES) | cytotoxicity at 10 µM [%]
Cc1cccc(=O)n1CCCNc1ncnc2c1CCNCC2 | -9.53
CCCNC(=O)N1CCC(Oc2cc(C)ccc2F)(C(=O)O)CC1 | -23.8
N#Cc1cccnc1N1CCC2(CCCN(C3CCOCC3)C2=O)C1 (centres undefined) | -9.21
O=C(c1cc(COc2ccc3c(c2)OCO3)[nH]n1)N1CCCC1 | -0.526
COC(C(=O)N1CCN(c2cccc(Cl)c2)C(=O)C1)c1ccccc1 (centres undefined) | -9.09
CC(NC(=O)NCCCn1cncn1)c1ccc(F)cc1 (centres undefined) | -9.92
Cc1ccsc1CN(C)C(=O)c1cc2c([nH]c1=O)CCCC2=O | -5.36
CSc1ccc(CNC(c2ccc(F)cc2)c2nccn2C)cc1 (centres undefined) | -10.8
O=C(CCNc1ncccn1)Nc1cc(C(F)(F)F)c[nH]c1=O | -6.45
CCN(CC1CCOC1)C(=O)Nc1ccc(OCC(F)(F)F)nc1 (centres undefined) | -11.3
O=C(Cc1cn2ccsc2n1)N1CCCC(n2ccnc2)C1 (centres undefined) | -8.22
CC(C)C(CNC(=O)NCc1cc[nH]n1)N1CCOCC1 (centres undefined) | -7.48
Cn1cnc2c1CCN(Cc1cccc(C(N)=O)c1)C2 | -16.8
Cc1ccc(C(=O)Nc2cn[nH]c2)cn1 | -6.1
Cc1nc(C2CCCN2C(=O)c2cnns2)no1 (centres undefined) | -3.71
CC(NC(=O)N(C)Cc1ccsc1)c1ccc2c(c1)CCC(=O)N2 (centres undefined) | -7.23
CCn1ccnc1CN1CCCN(C(=O)c2sccc2C#N)CC1 | -8.08
CC(Cn1cncc1-c1cnn(C2CCCCC2)c1)N1CCCCC1 (centres undefined) | 2.87
Cc1nccn1-c1cccc(C2CCCN2)n1 (centres undefined) | 10.6
CCOC(=O)[C@]12CCCN(Cc3nccs3)C[C@H]1CN(C(C)=O)C2 | -2.99
c1cc(CNCc2ccc3c(c2)CCO3)cc(N2CCOCC2)n1 | 11.1
